Source: ChEMBL document CHEMBL3627606, “Development of Novel, CNS Penetrant Positive Allosteric Modulators for the Metabotropic Glutamate Receptor Subtype 1 (mGlu1), Based on an N-(3-Chloro-4-(1,3-dioxoisoindolin-2-yl)phenyl)-3-methylfuran-2-carboxamide Scaffold, That Potentiate Wild Type and Mutant mGlu1 Receptors Found in …” (J Med Chem, 2015)

Experiments:
[1] = biological target: T1, Metabotropic glutamate receptor 1 (Homo sapiens, UniProt Q13255); test: Positive allosteric modulation of human mGlu1 receptor in HEK293 cells assessed as potentiation of glutamate-induced calcium mobiliztion by Fluo-4AM dye based fluorescence analysis; type: functional, cell-based; settings: read-out: EC50
Target sequence in this assay (Q13255 whole entry): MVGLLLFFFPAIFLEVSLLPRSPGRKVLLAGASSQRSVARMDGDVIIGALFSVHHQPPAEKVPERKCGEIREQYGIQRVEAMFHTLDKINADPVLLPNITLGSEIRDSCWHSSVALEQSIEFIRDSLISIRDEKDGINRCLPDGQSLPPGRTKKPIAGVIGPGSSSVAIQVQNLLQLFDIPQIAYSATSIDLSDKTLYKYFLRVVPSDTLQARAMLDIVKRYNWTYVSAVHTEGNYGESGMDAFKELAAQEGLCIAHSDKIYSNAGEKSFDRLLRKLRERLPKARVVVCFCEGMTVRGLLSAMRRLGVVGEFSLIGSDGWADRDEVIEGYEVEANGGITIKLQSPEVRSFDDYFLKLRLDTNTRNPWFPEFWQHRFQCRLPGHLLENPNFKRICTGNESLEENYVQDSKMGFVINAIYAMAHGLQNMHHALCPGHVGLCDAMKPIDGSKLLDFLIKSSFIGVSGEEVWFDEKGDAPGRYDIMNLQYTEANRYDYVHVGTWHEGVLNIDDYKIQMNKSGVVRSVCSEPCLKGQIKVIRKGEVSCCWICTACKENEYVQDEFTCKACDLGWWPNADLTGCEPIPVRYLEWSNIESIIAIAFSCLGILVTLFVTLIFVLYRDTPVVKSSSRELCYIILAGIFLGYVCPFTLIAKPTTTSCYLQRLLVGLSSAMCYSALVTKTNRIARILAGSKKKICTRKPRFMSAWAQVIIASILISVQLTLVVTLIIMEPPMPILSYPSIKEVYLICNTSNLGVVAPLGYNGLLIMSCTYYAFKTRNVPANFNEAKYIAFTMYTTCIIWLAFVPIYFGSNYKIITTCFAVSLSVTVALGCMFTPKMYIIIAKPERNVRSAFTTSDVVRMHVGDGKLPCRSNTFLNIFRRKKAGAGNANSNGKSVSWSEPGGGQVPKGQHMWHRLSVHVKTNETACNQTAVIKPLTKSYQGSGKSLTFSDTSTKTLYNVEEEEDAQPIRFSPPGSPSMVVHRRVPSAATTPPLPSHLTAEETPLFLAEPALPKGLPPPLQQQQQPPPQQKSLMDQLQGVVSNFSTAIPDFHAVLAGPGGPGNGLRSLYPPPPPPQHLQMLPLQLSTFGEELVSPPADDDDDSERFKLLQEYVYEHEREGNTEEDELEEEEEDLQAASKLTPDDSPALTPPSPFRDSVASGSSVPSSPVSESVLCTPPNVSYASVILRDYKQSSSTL

[2] = biological target: T1, Metabotropic glutamate receptor 1; test: Positive allosteric modulation of human mGlu1 receptor in HEK293 cells assessed as potentiation of glutamate-induced calcium mobiliztion by Fluo-4AM dye based fluorescence analysis relative to glutamate; type: functional, cell-based
Target sequence in this assay (Q13255 19-1194 limits assumed): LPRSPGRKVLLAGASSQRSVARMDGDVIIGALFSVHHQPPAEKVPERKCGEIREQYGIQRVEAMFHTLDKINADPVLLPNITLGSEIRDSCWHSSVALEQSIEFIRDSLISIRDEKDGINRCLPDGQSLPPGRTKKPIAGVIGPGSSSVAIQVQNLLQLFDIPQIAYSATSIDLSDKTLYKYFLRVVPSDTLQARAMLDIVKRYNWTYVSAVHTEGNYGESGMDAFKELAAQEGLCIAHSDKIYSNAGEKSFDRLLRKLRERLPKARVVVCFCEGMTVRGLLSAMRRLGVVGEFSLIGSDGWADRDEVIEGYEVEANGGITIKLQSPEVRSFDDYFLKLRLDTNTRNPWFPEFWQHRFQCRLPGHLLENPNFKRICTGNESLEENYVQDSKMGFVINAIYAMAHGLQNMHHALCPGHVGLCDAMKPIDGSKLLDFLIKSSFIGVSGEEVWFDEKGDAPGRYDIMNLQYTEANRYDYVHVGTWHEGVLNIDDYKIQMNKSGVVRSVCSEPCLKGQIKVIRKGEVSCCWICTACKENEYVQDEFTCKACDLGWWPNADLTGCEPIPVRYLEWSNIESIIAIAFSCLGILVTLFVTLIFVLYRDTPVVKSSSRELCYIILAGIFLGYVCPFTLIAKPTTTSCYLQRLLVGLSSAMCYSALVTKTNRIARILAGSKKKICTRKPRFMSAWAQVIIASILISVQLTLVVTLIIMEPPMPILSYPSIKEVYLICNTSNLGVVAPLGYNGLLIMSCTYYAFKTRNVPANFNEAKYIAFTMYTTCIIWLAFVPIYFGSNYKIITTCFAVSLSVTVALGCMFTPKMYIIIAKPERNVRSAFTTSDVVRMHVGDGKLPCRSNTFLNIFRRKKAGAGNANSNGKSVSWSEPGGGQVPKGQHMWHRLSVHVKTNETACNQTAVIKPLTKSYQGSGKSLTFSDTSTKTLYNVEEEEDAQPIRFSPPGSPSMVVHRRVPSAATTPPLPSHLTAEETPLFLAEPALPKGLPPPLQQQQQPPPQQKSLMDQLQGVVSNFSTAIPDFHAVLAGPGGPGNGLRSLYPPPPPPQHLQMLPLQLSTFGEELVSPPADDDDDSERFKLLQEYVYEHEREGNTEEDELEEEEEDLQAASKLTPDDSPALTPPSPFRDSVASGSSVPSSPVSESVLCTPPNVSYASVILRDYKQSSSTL

Plasma [3] = test: Drug level in human plasma treated with N-(3-chloro-4-(5-chloro-1,3-dioxoisoindolin-2-yl)phenyl)-3-methylfuran-2-carboxamide at 10 uM after 4 hrs by mass spectrometry; type: ADME, cell-free
Procedure, shortened: (§1)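 Compound incubated at 10 μM in rat or human plasma at 37 °C. Samples taken at 0 and 4 h were analysed by mass spectrometry for parent and metabolites.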

Plasma [4] = test: Drug level in rat plasma treated with N-(3-chloro-4-(5-chloro-1,3-dioxoisoindolin-2-yl)phenyl)-3-methylfuran-2-carboxamide at 10 uM after 4 hrs by mass spectrometry; type: ADME, cell-free; procedure, shortened: as §1
[5] = biological target: T2, Metabotropic glutamate receptor 4 (Homo sapiens, UniProt Q14833); test: Positive allosteric modulation of human mGlu4 receptor assessed as potentiation of glutamate-induced calcium mobiliztion by cell based assay; type: functional
T2 sequence (Q14833 whole entry): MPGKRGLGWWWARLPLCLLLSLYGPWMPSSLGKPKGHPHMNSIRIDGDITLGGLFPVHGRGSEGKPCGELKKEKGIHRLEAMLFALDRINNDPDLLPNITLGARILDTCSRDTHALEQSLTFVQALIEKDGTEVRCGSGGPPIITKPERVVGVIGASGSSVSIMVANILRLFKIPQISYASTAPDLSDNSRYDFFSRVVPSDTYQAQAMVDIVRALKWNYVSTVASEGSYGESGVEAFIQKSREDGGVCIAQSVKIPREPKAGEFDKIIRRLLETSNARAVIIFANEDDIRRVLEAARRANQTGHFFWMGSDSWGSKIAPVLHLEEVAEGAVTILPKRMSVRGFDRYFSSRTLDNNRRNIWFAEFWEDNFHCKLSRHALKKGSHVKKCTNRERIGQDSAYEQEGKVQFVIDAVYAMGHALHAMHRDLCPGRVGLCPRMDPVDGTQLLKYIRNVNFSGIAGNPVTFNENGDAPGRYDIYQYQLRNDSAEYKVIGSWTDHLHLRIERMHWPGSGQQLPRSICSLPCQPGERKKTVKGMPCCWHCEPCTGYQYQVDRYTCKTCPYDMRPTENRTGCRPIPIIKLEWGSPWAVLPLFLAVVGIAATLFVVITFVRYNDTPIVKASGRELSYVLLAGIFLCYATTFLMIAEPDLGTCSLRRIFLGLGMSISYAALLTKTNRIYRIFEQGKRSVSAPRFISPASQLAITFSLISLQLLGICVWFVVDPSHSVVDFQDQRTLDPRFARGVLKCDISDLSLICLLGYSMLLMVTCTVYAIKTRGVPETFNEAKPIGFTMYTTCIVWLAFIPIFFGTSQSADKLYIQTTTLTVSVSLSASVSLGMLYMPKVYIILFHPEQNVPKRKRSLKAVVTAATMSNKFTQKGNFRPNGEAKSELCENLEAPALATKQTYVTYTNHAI

Homo sapiens = species on record: Homo sapiens; test: Selectivity index, ratio of EC50 for human mGlu4 receptor to EC50 for human mGlu1 receptor
[6] = biological target: T2, Metabotropic glutamate receptor 4; test: Positive allosteric modulation of human mGlu4 receptor assessed as potentiation of glutamate-induced calcium mobiliztion by cell based assay relative to PHCCC
[7] = biological target: Metabotropic glutamate receptor 1 (Rattus norvegicus, UniProt P23385); test: Positive allosteric modulation of rat mGlu1 receptor assessed as potentiation of glutamate-induced calcium mobiliztion by cell based assay; type: functional
Procedure, shortened: (§2)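 Rat mGlu1 WT calcium mobilization concentration-response curves. EC50 and % Glu Max were derived from the curves.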

[8] = biological target: Metabotropic glutamate receptor 1 (Rattus norvegicus) (UniProt P23385); test: Positive allosteric modulation of rat mGlu1 receptor assessed as potentiation of glutamate-induced calcium mobiliztion by cell based assay relative to glutamate; type: functional; procedure, shortened: as §2
[9] = biological target: T1, Metabotropic glutamate receptor 1; test: Positive allosteric modulation of human mGlu1 receptor in HEK293 cells assessed as potentiation of glutamate-induced calcium mobiliztion at 10 uM by Fluo-4AM dye based fluorescence analysis; type: functional, cell-based
Target sequence in this assay (Q13255 19-1194 limits assumed): as the sequence (Q13255 19-1194 limits assumed) above

[10] = biological target: T1, Metabotropic glutamate receptor 1; test: Agonist activity at human mGlu1 receptor in HEK293 cells assessed as calcium mobilization at 10 uM by Fluo-4AM dye based fluorescence analysis; type: functional, cell-based
Target sequence in this assay (Q13255 19-1194 limits assumed): as above

[11] = biological target: Metabotropic glutamate receptor 2 (Homo sapiens) (UniProt Q14416); test: Positive allosteric modulation of mGlu2 receptor (unknown origin) assessed as potentiation of glutamate-induced response by cell-based assay
Sequence of Metabotropic glutamate receptor 2 (Homo sapiens) (Q14416 19-872 limits assumed): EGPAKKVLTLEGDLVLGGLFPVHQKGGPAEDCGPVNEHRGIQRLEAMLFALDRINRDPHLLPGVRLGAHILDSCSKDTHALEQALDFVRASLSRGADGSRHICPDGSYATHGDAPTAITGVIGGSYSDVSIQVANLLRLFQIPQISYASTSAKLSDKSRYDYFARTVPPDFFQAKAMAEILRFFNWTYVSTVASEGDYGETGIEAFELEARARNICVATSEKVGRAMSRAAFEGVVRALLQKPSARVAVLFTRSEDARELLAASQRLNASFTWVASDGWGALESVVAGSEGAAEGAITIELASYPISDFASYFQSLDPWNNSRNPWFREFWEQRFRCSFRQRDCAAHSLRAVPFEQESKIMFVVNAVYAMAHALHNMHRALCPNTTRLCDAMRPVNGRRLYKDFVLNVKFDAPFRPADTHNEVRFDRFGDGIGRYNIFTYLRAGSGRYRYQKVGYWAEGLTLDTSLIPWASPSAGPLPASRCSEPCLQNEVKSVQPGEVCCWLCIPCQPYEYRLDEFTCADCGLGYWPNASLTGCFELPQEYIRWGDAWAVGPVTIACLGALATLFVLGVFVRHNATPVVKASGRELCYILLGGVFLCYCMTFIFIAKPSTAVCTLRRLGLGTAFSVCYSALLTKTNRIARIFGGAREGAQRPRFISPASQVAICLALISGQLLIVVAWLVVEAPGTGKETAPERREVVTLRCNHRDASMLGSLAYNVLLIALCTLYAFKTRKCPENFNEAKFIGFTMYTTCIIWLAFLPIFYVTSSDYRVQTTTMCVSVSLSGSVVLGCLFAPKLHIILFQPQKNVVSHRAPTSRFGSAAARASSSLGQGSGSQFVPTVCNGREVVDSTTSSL
Procedure, shortened: (§3)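 Selectivity counterscreen at the other mGlu subtypes using the standard fold-shift paradigm. Compound was tested at 10 μM against the glutamate concentration-response curve, and the shift of that curve was read.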

[12] = biological target: Metabotropic glutamate receptor 3 (Homo sapiens) (UniProt Q14832); test: Positive allosteric modulation of mGlu3 receptor (unknown origin) assessed as potentiation of glutamate-induced response by cell-based assay; procedure, shortened: as §3
Sequence of Metabotropic glutamate receptor 3 (Homo sapiens) (Q14832 23-879 limits assumed): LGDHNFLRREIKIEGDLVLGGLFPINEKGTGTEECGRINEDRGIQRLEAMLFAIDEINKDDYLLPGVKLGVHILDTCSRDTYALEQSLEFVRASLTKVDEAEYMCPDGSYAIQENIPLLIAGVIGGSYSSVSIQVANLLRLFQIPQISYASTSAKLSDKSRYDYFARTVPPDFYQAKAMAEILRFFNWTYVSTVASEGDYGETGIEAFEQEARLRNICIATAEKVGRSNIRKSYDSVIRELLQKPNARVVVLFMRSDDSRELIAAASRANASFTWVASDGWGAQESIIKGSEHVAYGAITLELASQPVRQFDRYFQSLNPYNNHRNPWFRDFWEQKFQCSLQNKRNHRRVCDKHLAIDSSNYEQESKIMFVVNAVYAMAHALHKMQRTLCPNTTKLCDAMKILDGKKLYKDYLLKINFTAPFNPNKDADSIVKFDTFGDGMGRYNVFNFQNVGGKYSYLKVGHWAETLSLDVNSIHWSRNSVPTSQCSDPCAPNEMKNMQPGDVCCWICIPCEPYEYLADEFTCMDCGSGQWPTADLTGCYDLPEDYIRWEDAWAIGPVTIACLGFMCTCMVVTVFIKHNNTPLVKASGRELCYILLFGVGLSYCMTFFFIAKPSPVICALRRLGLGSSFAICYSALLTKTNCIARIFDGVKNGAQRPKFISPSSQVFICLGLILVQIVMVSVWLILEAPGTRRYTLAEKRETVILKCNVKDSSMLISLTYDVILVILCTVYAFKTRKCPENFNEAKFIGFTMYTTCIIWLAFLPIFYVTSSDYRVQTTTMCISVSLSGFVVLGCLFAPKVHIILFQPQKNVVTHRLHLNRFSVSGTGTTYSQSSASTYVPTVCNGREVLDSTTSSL

[13] = biological target: Metabotropic glutamate receptor 5 (Homo sapiens) (UniProt P41594); test: Positive allosteric modulation of mGlu5 receptor (unknown origin) assessed as potentiation of glutamate-induced response by cell-based assay; procedure, shortened: as §3
[14] = biological target: Metabotropic glutamate receptor 6 (Homo sapiens) (UniProt O15303); test: Positive allosteric modulation of mGlu6 receptor (unknown origin) assessed as potentiation of glutamate-induced response by cell-based assay; procedure, shortened: as §3
[15] = biological target: Metabotropic glutamate receptor 7 (Homo sapiens) (UniProt Q14831); test: Positive allosteric modulation of mGlu7 receptor (unknown origin) assessed as potentiation of glutamate-induced response by cell-based assay; procedure, shortened: as §3
[16] = biological target: Metabotropic glutamate receptor 8 (Homo sapiens) (UniProt O00222); test: Positive allosteric modulation of mGlu8 receptor (unknown origin) assessed as potentiation of glutamate-induced response by cell-based assay; procedure, shortened: as §3
[17] = Intrinsic clearance in human liver microsomes at 1 uM by LC-MS/MS analysis; type: ADME; settings: read-out: CLH
Plasma [18] = test: Fraction unbound in rat plasma; type: ADME, cell-free
Plasma [19] = test: Metabolic stability in human plasma; type: ADME, cell-free; procedure, shortened: as §1
Cytochrome P450 1A2 = biological target: T3, Cytochrome P450 1A2 (Homo sapiens, UniProt P05177); test: Inhibition of CYP1A2 in human liver microsomes by LC-MS/MS analysis; type: ADME
T3 sequence (P05177 whole entry): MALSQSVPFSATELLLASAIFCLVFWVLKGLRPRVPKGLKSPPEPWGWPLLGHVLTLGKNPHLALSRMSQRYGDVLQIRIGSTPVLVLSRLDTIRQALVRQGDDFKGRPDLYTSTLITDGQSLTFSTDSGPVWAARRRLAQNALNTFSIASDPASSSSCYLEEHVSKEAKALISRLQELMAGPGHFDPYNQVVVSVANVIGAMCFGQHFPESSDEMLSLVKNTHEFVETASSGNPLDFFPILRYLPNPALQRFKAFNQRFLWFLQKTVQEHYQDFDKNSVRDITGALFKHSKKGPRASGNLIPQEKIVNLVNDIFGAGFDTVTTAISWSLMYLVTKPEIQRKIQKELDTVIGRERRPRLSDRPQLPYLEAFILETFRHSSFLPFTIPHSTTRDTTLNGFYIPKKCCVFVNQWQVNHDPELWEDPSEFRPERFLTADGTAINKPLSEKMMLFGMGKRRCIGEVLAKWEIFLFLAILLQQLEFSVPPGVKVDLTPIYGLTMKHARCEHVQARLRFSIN

Cytochrome P450 2C9 = Cytochrome P450 2C9 (Homo sapiens, UniProt P11712); test: Inhibition of CYP2C9 in human liver microsomes by LC-MS/MS analysis; type: ADME
Cytochrome P450 2D6 = Cytochrome P450 2D6 (Homo sapiens, UniProt P10635); test: Inhibition of CYP2D6 in human liver microsomes by LC-MS/MS analysis; type: ADME
Cytochrome P450 3A4 = Cytochrome P450 3A4 (Homo sapiens, UniProt P08684); test: Inhibition of CYP3A4 in human liver microsomes by LC-MS/MS analysis; type: ADME
Mus musculus = test: Toxicity in C57BL/6 mouse assessed as seizure activity at 100 mg/kg, ip administered as single dose measured for 3 hrs; type: organism-based; settings: in vivo
Procedure, shortened: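 Male C57Bl/6 mice (25−30 g) dosed ip in 10% Tween 80 at 10 mL/kg: the mGlu5 ago-PAM at 1 or 3 mg/kg, the mGlu1 PAMs at 100 mg/kg. Behaviour was monitored continuously for 3 h and scored on a modified Racine scale (0−5).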

Brain = test: Drug concentration in C57BL/6 mouse brain at 100 mg/kg, ip administered as single dose; type: ADME, organism-based; settings: in vivo, read-out: Drug uptake
[20] = Half life in Sprague-Dawley rat at 0.2 mg/kg, iv by LC-MS/MS analysis; settings: in vivo
[21] = Plasma clearance in Sprague-Dawley rat at 0.2 mg/kg, iv by LC-MS/MS analysis
[22] = Mean residence time in Sprague-Dawley rat at 0.2 mg/kg, iv by LC-MS/MS analysis; settings: in vivo
[23] = Plasma concentration in Sprague-Dawley rat at 0.2 mg/kg, iv after 0.25 hrs by LC-MS/MS analysis
Rattus norvegicus = test: Volume of distribution at steady state in Sprague-Dawley rat at 0.2 mg/kg, iv by LC-MS/MS analysis; settings: in vivo
[24] = Drug concentration in Sprague-Dawley rat brain at 0.2 mg/kg, iv after 0.25 hrs by LC-MS/MS analysis; settings: read-out: Drug uptake
[25] = Ratio of drug level in brain to plasma of Sprague-Dawley rat at 0.2 mg/kg, iv after 0.25 hrs by LC-MS/MS analysis; settings: read-out: BPR

Cc1ccc(C(=O)Nc2ccc(N3C(=O)c4ccccc4C3=O)c(Cl)c2)o1
EC50 [1]: > 10 µM | %max [2]: 60%

O=C(Nc1ccc(N2C(=O)c3ccccc3C2=O)c(Cl)c1)c1csnn1
EC50 [1]: > 10 µM | %max [2]: 39%

Cc1ccoc1C(=O)Nc1ccc(NC(=O)c2ccc(Cl)cc2C(=O)O)c(Cl)c1
Drug metabolism (Plasma [3]): metabolite_detected | Drug metabolism (Plasma [4]): metabolite_detected

O=C(Nc1ccc(N2C(=O)c3ccccc3C2=O)c(Cl)c1)c1cccs1
EC50 [1]: > 10 µM

Cc1ccoc1C(=O)Nc1ccc(N2C(=O)c3ccccc3C2=O)c(Cl)c1
EC50 [1]: 0.097 µM | %max [2]: 118%

O=C(Nc1ccc(N2C(=O)c3ccccc3C2=O)c(Cl)c1)c1cnn[nH]1
EC50 [1]: > 10 µM

Cc1ccoc1C(=O)Nc1ccc(N2C(=O)c3cccc(C)c3C2=O)c(Cl)c1
EC50 [1]: 0.0243 µM | %max [2]: 86% | EC50 ([5]; read-out: EC50): 620 nM | Ratio EC50 (Homo sapiens): 25.5 | %max [6]: 153%

Cc1cc(C)c(C(=O)Nc2ccc(N3C(=O)c4ccccc4C3=O)c(Cl)c2)o1
EC50 [1]: > 10 µM

Cc1ccoc1C(=O)Nc1ccc(N2C(=O)c3ccc(F)cc3C2=O)c(Cl)c1
EC50 [1]: 0.0241 µM | %max [2]: 88% | EC50 ([5]; read-out: EC50): 712 nM | EC50 ([5]; read-out: pEC50 (converted)): 724 nM | Ratio EC50 (Homo sapiens): 29.7 | %max [6]: 97%

O=C(Nc1ccc(N2C(=O)c3ccccc3C2=O)c(Cl)c1)c1ccc(Br)o1
EC50 [1]: > 10 µM | %max [2]: 45%

O=C(Nc1ccc(N2C(=O)c3ccccc3C2=O)c(Cl)c1)c1cscn1
EC50 [1]: 4.47 µM | %max [2]: 107%

O=C(Nc1ccc(N2C(=O)c3ccccc3C2=O)c(Cl)c1)c1occc1-c1ccccc1
EC50 [1]: > 10 µM

Cc1ccoc1C(=O)Nc1ccc(N2C(=O)c3ccncc3C2=O)c(Cl)c1
EC50 [1]: 0.0988 µM | %max [2]: 94% | EC50 ([5]; read-out: EC50): > 10000 nM | EC50 [7]: 113 nM | %max [8]: 115% | fold change (FC) [9]: 10.9 | Activity [10]: < 20% | fold change (FC) [11]: < 2 | fold change (FC) [12]: < 2 | fold change (FC) [13]: < 2 | fold change (FC) [14]: < 2 | fold change (FC) [15]: < 2 | fold change (FC) [16]: < 2 | CLint scaled at 1 µM [17]: 167 mL/min/kg | Fu (Plasma [18]): 0.03 | Stability (Plasma [19]): Unstable | IC50 (Cytochrome P450 1A2): > 30 µM | IC50 (Cytochrome P450 2C9): > 30 µM | IC50 (Cytochrome P450 2D6): > 30 µM | IC50 (Cytochrome P450 3A4): > 30 µM | Activity (Mus musculus): Non-toxic | concentration (Brain): 2520 nM | half-life [20]: 5.38 min | clearance [21]: 382 mL/min/kg | MRT [22]: 7.85 min | concentration at 0.25 h [23]: 12.5 ng/mL | Vdss (Rattus norvegicus): 3 L/kg | concentration at 0.25 h [24]: 35.2 ng/mL | Kp at 0.25 h [25]: 2.81 | %max [6]: 18%

O=C(Nc1ccc(N2C(=O)c3ccccc3C2=O)c(Cl)c1)C1CCCO1 (stereo not drawn)
EC50 [1]: > 10 µM

O=C(Nc1ccc(N2C(=O)c3ccccc3C2=O)c(Cl)c1)c1ncco1
EC50 [1]: > 10 µM

O=C(Nc1ccc(N2C(=O)c3ccccc3C2=O)c(Cl)c1)c1ccno1
EC50 [1]: > 10 µM

O=C(Nc1ccc(N2C(=O)c3ccccc3C2=O)c(Cl)c1)c1ccc(-c2ccccc2)o1
EC50 [1]: > 10 µM | %max [2]: 30%

CC(C)(C)c1ccc(C(=O)Nc2ccc(N3C(=O)c4ccccc4C3=O)c(Cl)c2)o1
EC50 [1]: > 10 µM
